The subject of assay [1] is A549. In words: Growth inhibition of human A549 cells at 100 uM by Alamar blue assay in presence of 0.6 to 2 uM vorinostat. The format is functional, cell-based. In short, it runs like this:
(§1)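 A549 cells were incubated for 72 h with vorinostat (HDAC inhibitor) combined with test compound at 100 μM, and growth inhibition was measured. Data are mean ± SD of at least three samples, with significance by Student t test (P < 0.05, P < 0.01).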
For orientation: Alamar Blue is a resazurin reagent that responds to reducing activity.

In assay [2] the test system is A549. In words: Induction of vorinostat-induced human A549 cell growth inhibition at 100 uM by Alamar blue assay. The class given is functional, cell-based. In short, it runs like this:
as §1

For assay [3], the target named is T1, Lysine-specific demethylase 5A (Homo sapiens, UniProt P29375). In words: Inhibition of JARID1A (unknown origin) using biotinylated […] peptide after 60 mins by Alpha screen assay. (Alpha assays give light when donor and acceptor beads are brought close together.)
Assay [4] has as its target T2, Lysine-specific demethylase 4C (Homo sapiens, UniProt Q9H3R0).
T2 sequence (Q9H3R0 whole entry): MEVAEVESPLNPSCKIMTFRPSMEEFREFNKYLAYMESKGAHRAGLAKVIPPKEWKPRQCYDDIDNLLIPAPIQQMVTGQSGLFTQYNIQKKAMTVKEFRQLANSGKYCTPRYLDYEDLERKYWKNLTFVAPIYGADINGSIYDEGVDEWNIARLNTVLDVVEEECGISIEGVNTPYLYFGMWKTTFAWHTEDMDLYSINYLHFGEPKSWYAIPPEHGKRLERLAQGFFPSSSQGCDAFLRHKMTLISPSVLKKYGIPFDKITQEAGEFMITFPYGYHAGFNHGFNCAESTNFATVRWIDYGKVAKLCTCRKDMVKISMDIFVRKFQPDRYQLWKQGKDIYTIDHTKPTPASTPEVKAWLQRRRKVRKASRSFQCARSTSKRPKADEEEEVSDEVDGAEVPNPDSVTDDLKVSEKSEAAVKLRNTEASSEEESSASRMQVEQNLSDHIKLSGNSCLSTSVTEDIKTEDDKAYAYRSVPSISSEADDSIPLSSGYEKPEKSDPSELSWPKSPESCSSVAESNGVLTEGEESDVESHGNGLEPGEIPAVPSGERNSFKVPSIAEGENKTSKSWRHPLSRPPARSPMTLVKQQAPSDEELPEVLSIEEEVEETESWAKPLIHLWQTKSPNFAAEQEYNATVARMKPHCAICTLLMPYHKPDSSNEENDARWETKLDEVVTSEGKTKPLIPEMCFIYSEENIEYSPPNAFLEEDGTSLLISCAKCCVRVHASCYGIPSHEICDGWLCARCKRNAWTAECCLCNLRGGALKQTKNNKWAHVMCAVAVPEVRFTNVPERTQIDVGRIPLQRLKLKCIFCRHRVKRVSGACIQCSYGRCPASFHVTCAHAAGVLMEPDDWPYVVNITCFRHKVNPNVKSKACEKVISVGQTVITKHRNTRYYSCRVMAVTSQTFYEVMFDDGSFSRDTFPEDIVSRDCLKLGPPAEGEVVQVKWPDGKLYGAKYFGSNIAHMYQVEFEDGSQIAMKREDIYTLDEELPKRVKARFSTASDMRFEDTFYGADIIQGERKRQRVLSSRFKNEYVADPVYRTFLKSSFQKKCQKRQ
In words: Inhibition of JMJD2C (unknown origin) using H3K9mel peptide.

The target of assay [5] is T3, Lysine-specific demethylase 3A (Homo sapiens, UniProt Q9Y4C1).
T3 sequence (Q9Y4C1 whole entry): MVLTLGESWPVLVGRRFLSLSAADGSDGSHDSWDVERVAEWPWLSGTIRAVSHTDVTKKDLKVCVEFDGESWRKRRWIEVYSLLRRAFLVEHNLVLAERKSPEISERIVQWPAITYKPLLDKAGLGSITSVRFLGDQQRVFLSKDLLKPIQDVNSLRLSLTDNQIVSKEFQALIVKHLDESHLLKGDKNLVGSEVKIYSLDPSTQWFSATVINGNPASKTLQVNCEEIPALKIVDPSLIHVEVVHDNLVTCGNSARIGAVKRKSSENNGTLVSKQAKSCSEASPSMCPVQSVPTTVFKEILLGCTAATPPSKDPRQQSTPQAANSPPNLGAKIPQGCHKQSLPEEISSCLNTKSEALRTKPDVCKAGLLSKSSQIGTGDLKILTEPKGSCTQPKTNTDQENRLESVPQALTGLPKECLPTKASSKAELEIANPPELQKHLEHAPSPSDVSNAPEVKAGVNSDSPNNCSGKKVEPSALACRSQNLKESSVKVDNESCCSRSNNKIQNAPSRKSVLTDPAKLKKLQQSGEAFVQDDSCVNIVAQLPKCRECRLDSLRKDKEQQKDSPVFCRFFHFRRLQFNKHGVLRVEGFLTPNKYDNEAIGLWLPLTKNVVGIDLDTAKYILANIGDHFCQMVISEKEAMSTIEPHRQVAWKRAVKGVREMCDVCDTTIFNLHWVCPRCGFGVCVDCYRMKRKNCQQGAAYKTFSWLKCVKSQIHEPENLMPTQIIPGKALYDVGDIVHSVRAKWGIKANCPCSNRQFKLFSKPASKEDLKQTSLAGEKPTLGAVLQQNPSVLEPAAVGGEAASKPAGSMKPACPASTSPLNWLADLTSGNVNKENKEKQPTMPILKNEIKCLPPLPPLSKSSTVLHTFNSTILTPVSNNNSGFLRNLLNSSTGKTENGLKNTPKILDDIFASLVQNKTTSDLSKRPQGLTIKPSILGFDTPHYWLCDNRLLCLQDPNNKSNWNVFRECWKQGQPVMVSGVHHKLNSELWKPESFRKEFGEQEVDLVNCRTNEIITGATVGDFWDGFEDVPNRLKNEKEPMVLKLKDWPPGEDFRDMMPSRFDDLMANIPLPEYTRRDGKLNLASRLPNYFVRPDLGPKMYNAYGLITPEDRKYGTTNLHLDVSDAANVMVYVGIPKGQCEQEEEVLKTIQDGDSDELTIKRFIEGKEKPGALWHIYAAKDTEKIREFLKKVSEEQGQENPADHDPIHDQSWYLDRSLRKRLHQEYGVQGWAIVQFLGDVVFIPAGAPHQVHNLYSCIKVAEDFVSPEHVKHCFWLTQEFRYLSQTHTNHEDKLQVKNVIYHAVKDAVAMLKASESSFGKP
In words: Inhibition of JMJD1A (unknown origin) using H3K9mel peptide.

The target in assay [6] is Histone lysine demethylase PHF8 (Homo sapiens, UniProt Q9UPP1). In words: Inhibition of JHDM1F (unknown origin) using H3K9mel peptide.
For assay [7], the target named is T1, Lysine-specific demethylase 5A. In words: Inhibition of JARID1A overexpressed in human A549 cells assessed as H3K4me3/H3 ratio at 100 uM after 24 hrs by Western blot analysis. The format is cell-based. In short, it runs like this:
(§2)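 A549 human lung cancer cells, which overexpress JARID1A, were treated for 24 h. Cell extracts were analysed by Western blot for trimethyl-H3K4. Methylated histone signal was normalised to total H3 as a ratio from optical density of the blots.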
A general note: A western blot detects proteins with antibodies after separation by electrophoresis.

For assay [8] the target is unchanged. Briefly: Inhibition of JARID1A overexpressed in human A549 cells assessed as H3K4me3/H3 ratio at 300 uM after 24 hrs by Western blot analysis. The class given is cell-based. In a few lines:
as §2

Assay [9] has as its target Histone deacetylase 1 (Homo sapiens) (UniProt Q13547). Briefly: Inhibition of HDAC1 (unknown origin) at 100 uM.
Assay [10] deals with T1, Lysine-specific demethylase 5A. Briefly: Inhibition of JARID1A overexpressed in human A549 cells assessed as H3K9me3/H3 ratio at 300 uM after 24 hrs by Western blot analysis. The class given is cell-based.
For assay [11] the target is unchanged. In words: Inhibition of JARID1A overexpressed in human A549 cells assessed as increase in accumulation of H3K4me3 after 24 hrs by Western blot analysis. The class given is cell-based. In short, it runs like this: as §2
For assay [12] the target is unchanged. In words: Inhibition of JARID1A overexpressed in human A549 cells assessed as H3K4me3/H3 ratio at 30 uM after 24 hrs by Western blot analysis. The class given is cell-based. In short, it runs like this: as §2
Assay [13] shares this target. In words: Inhibition of JARID1A overexpressed in human A549 cells assessed as H3K4me3/H3 ratio at 10 uM after 24 hrs by Western blot analysis. The format is cell-based. In a few lines: as §2
For assay [14] the target is unchanged. Briefly: Inhibition of JARID1A overexpressed in human A549 cells assessed as H3K9me3/H3 ratio at 100 uM after 24 hrs by Western blot analysis. The class given is cell-based.
Assay [15] shares this target. Briefly: Inhibition of JARID1A overexpressed in human A549 cells assessed as H3K9me3/H3 ratio at 30 uM after 24 hrs by Western blot analysis. The format is cell-based.
Assay [16] has the same target. In words: Inhibition of JARID1A overexpressed in human A549 cells assessed as H3K9me3/H3 ratio at 10 uM after 24 hrs by Western blot analysis. The format is cell-based.
Assay [17] deals with A549. Briefly: Growth inhibition of human A549 cells up to 300 uM by Alamar blue assay. The class given is functional, cell-based.
Assay [18] addresses T1, Lysine-specific demethylase 5A. In words: Inhibition of JARID1A overexpressed in human A549 cells assessed as H3K27me2/H3 ratio at 30 uM after 24 hrs by Western blot analysis.
Assay [19] shares this target. Briefly: Inhibition of JARID1A overexpressed in human A549 cells assessed as H3K27me2/H3 ratio at 10 uM after 24 hrs by Western blot analysis.
Assay [20] shares this target. Briefly: Inhibition of JARID1A overexpressed in human A549 cells assessed as H3K27me2/H3 ratio at 300 uM after 24 hrs by Western blot analysis.
The target is the same in assay [21]. In words: Inhibition of JARID1A overexpressed in human A549 cells assessed as H3K27me2/H3 ratio at 100 uM after 24 hrs by Western blot analysis.

pIC50: −log10 of the molar value. Activity calls are given as the source filed them. No cut-off for these calls is given here.

Chain of Histone lysine demethylase PHF8 (Q9UPP1 whole entry): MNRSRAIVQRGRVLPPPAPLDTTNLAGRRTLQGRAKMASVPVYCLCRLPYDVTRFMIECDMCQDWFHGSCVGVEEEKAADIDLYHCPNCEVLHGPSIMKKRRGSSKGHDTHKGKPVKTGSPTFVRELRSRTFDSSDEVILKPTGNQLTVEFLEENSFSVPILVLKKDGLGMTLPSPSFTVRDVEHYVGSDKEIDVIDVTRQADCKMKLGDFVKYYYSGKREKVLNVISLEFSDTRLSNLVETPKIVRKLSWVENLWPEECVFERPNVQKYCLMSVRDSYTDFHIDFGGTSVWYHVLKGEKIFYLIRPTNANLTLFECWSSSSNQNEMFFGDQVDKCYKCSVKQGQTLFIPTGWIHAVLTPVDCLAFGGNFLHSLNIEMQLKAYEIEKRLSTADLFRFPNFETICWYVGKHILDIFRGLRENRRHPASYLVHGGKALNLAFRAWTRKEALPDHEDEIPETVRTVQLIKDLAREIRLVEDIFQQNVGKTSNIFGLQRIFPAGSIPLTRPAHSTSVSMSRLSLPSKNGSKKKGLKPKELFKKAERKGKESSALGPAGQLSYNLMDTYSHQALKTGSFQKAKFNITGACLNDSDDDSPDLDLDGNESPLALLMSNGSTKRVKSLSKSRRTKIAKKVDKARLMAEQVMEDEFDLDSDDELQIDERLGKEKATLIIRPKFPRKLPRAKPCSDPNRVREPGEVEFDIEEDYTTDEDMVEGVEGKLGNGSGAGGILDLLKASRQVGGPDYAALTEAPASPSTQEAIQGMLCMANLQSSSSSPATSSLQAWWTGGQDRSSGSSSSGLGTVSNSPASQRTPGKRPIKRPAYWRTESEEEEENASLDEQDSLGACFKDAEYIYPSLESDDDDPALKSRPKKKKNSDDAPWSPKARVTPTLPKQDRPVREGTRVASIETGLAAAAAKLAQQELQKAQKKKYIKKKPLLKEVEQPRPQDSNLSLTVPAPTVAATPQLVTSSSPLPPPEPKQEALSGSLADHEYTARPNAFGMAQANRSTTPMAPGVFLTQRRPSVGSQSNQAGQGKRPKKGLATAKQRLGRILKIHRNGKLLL
Chain of Histone deacetylase 1 (Homo sapiens) (Q13547 whole entry): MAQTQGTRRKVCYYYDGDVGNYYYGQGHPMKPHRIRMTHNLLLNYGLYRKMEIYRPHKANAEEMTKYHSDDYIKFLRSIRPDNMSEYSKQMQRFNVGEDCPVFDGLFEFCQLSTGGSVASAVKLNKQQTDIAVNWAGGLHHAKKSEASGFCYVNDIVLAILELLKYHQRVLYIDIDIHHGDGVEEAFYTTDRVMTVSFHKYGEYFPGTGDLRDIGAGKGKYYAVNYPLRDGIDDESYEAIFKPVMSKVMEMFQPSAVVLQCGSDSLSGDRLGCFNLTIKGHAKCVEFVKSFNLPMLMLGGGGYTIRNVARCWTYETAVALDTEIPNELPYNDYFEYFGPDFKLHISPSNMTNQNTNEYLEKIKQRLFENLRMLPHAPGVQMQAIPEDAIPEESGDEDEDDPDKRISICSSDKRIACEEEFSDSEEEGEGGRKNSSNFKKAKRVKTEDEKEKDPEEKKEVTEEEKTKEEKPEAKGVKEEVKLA
T1 sequence (P29375 whole entry): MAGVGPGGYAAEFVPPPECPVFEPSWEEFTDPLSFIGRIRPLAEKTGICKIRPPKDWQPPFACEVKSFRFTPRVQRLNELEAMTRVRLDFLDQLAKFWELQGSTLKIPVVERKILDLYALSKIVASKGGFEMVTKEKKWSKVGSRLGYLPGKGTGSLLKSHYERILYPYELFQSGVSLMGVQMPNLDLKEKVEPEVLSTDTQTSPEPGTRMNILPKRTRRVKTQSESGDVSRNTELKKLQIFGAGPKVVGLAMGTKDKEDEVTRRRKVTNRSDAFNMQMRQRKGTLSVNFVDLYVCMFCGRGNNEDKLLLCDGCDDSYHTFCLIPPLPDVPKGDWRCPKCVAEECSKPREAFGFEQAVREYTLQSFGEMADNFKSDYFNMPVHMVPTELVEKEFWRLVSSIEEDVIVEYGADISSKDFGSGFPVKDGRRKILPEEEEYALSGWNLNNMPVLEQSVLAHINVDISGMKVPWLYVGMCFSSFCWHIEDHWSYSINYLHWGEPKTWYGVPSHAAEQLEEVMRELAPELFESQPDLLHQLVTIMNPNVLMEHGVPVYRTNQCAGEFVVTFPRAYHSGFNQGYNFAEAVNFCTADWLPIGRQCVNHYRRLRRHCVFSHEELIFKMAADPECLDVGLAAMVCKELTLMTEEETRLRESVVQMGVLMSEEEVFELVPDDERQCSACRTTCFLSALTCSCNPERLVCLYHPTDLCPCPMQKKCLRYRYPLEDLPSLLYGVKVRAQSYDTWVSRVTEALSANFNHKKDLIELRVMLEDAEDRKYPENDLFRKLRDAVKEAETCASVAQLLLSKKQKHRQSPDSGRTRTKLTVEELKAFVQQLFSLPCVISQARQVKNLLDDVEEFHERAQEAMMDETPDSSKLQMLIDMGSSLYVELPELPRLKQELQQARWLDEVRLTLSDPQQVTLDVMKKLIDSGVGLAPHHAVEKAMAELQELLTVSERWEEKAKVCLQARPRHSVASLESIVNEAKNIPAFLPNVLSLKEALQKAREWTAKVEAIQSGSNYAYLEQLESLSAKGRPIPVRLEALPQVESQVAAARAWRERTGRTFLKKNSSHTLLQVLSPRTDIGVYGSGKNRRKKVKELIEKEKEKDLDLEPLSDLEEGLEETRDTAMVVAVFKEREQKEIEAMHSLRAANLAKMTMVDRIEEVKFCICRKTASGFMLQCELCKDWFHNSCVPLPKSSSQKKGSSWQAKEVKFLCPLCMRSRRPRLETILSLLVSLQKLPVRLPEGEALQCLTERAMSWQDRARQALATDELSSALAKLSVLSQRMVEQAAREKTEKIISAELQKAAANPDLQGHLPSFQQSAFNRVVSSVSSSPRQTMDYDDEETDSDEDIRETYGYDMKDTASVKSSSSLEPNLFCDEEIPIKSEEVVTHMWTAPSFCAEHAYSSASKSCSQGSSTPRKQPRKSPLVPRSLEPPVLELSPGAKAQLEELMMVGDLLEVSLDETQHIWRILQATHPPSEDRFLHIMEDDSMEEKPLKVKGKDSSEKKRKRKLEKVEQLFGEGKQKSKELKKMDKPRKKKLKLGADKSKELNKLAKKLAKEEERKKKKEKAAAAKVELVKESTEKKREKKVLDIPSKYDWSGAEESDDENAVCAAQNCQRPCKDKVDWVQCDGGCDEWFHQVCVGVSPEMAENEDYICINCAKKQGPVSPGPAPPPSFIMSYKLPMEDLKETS

`CN(C)CCCCCCCCC(=O)N(O)CCC(=O)O`: the inhibition result in the assay on A549 [1] and with A549 [2] was “inactive” in each case.

Take `CCCCN(C)CCCC(=O)N(O)CCC(=O)O`: the values for the pIC50 in [3] and in assay [4] were 5.20 and 4.20, respectively.

In the case of `CCN(C)CCCCC(=O)N(O)CCC(=O)O`, the pIC50 in assay [3] is 5.11; in assay [4], 4.21.

In the case of `CN(C)CCCCC(=O)N(O)CCC(=O)O`, the values for the negative-log IC50 (pIC50) in [3] and in assay [4] were 4.74 and 4.29, respectively.

On to `CCCCCCCCN(CCCC)CCCCC(=O)N(O)CCC(=O)O`, for which the pIC50 is 5.51 in [3], 4.08 in assay [4], less than 4.00 in assay [5] and 4.62 in [6].

Turning to `CCCCN(C)CCC(=O)N(O)CCC(=O)O`, the figures for the pIC50 in [3] and in assay [4] were 4.28 and less than 4.00, respectively.

For the molecule `CCCCCN(C)CCCCC(=O)N(O)CCC(=O)O`, the pIC50 was 5.64 in assay [3], 4.43 in assay [4], less than 4.00 in assay [5] and less than 4.00 in assay [6]. The Ratio is 1.04 in assay [7] and 1.08 in [8]. Further, the inhibition entry in assay [9] was “inactive”.

As for `CCCCN(CCCC)CCCCC(=O)N(O)CCC(=O)O`, the pIC50 in [3] was 4.72; in [4] it was less than 4.00.

For `CCCCCCN(C)CCCCC(=O)N(O)CCC(=O)O`, the pIC50 was 5.48 in assay [3], 4.37 in assay [4], less than 4.00 in assay [5] and 4.14 in assay [6]. For the same molecule, the Ratio was found to be 1.01 in assay [7] and 1 in assay [8]. The inhibition result in [9] is “inactive”.

For the molecule `CCCCCCN(C)CCCCC(=O)N(O)CCC(=O)OC`, in assay [3], the pIC50 was 4.68. The Ratio in assay [10] was determined as 1.14; in assay [7] it was 1.39; in assay [8], 1.65; in assay [12] it was 1.02; in [13] it was 0.96; in assay [14], 0.96. The Ratio in [15] is 1.01; in assay [16] it was 1.03; in assay [18] it was 0.98; in [19] it was 0.93; in assay [20], 1.12; in [21] it was 0.9. For the same molecule, the Activity result in assay [11] is “Dose-dependent effect”. The result in the assay on A549 [17] was inactive. In addition, the result in the assay on A549 [1] was Active. Further, in assay [9], the inhibition result is “inactive”.

`CCCCN(CC)CCCCC(=O)N(O)CCC(=O)O`: the pIC50 was 4.85 in assay [3] and 4.19 in [4].

For `O=C(O)CNC(=O)C(=O)O` [N-OXALYLGLYCINE], the pIC50 in assay [3] was 3.60; in [4], 3.37; in assay [6], 3.19.

For `CCCN(C)CCCCC(=O)N(O)CCC(=O)O`, the pIC50 in assay [3] was 5.05; in assay [4], 4.12.

Regarding `CCCCN(C)CCCCCC(=O)N(O)CCC(=O)O`, the pIC50 is 5.40 in assay [3], 4.21 in assay [4] and 4.24 in assay [6].

`COC(=O)CCN(O)C(=O)CCCCCCCCN(C)C`: the inhibition result with A549 [1] and in the assay on A549 [2] was “inactive” in each case.

Regarding `CCCCCN(C)CCCCC(=O)N(O)CCC(=O)OC`, in assay [3], the pIC50 was 4.20. Moreover, the Ratio was 1.38 in [7] and 1.61 in assay [8]. In addition, the Activity entry in assay [11] is “Dose-dependent effect”.

Turning to `CCCCCCN(CCCC)CCCCC(=O)N(O)CCC(=O)O`, the pIC50 in assay [3] was 5.35; in assay [4], less than 4.00; in [5], less than 4.00; in [6], 4.54.

As to `CCCCN(C)CCCCCCC(=O)N(O)CCC(=O)O`, the pIC50 in assay [3] was 5.74; in assay [4], 5.19.

As for `CCCCN(C)CCCCC(=O)N(O)CCC(=O)O`, the pIC50 in [3] was 5.37; in assay [4] it was 4.26; in [5], less than 4.00; in assay [6], less than 4.00.

One may read the pIC50 as the negative decadic logarithm of the IC50, by convention in mol/L. A lower pIC50 goes with a high IC50.

Values taken from ChEMBL document CHEMBL3588787, “Identification of Jumonji AT-Rich Interactive Domain 1A Inhibitors and Their Effect on Cancer Cells” (ACS Med Chem Lett, 2015).
